Data on five compounds can be found in ChEMBL document CHEMBL4715748, “Synthesis and biological investigation of new equatorial (β) stereoisomers of 3-aminotropane arylamides with atypical antipsychotic profile” (Bioorg Med Chem, 2016).

The subject of series [1] is Mus musculus. The series is described as follows: Antipsychotic activity Swiss Albino mouse assessed as inhibition of DOI-induced head twitching by measuring number of episodes at 5 mg/kg, ip administered 30 mins prior to DOI stimulation (reference value: 19.63 to 19.88). In kind it is functional. The settings on record: 0.5 h. The procedure, abridged:
(§1)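 Male Albino Swiss mice (24–28 g) were habituated to sawdust-lined cages 20 min before the first treatment. Compounds were suspended in 1% aqueous Tween 80 and given i.p. 30 min before (±)-DOI, 2.5 mg/kg i.p. in aqueous solution. Head twitches were counted blind over 20 min, n=8 per group, mean ± SEM, one-way ANOVA with Dunnett's test.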

In series [2] the test system is Mus musculus. Nature of the series: Effect on 8-OH-DPAT-induced hypothermia in Swiss albino mouse assessed as change in rectal body temperature at 10 mg/kg, ip pretreated with compound for 45 mins followed by 8-OH-DPAT challenge and measured after 45 min by thermometer (reference value: -1.04 to -0.78 degreeC). In kind it is functional, organism-based. Conditions: time 90.0 min.

Series [3] can be described thus: Effect on body temperature in Swiss Albino mouse assessed as rectal body temperature at 10 mg/kg, ip measured after 90 mins by thermometer (reference value: 0.18 to 0.63 degreeC). It is filed as ADME, organism-based. Conditions: in vivo, 1.5 h.
The nature of series [4]: Effect on body temperature in Swiss Albino mouse assessed as rectal body temperature at 10 mg/kg, ip measured after 120 mins by thermometer (reference value: 0.15 to 1.11 degreeC). The settings on record: in vivo, 2 h. In kind it is organism-based.
Series [5] concerns Mus musculus. The series is described as follows: Antipsychotic activity Swiss Albino mouse assessed as inhibition of DOI-induced head twitching by measuring number of episodes at 10 mg/kg, ip administered 30 mins prior to DOI stimulation (reference value: 19.63 to 19.88). In kind it is functional. Conditions: 0.5 h. The procedure, abridged: as §1
A further series addresses D(2) dopamine receptor (Rattus norvegicus, UniProt P61169). The series is described as follows: Displacement of [3H] Spiperone from rat striatum dopamine D2 receptor measured after 30 mins by liquid scintillation counter method. The gist of the method: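 Competition binding in rat brain tissue membranes against D2, 5-HT1A and 5-HT2A sites; Ki reported as mean ± S.E.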

A short description of series [6]: Metabolic stability in pooled human liver microsomes at 2.5 uM measured over 45 mins in presence of NADPH by LC-MS analysis. It is filed as ADME, Microsome. Conditions: 0.75 h. The procedure, abridged:
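Compound at 2.5 μM (added from 100 μM stock in 50/50 acetonitrile/water) with 1 mg/mL pooled human liver microsomes and 250 μM NADPH in 0.1 M potassium phosphate pH 7.4 at 37 °C after 5-min preincubation. Sampled at 5, 10, 15, 30, 45 min into ice-cold acetonitrile with atropine internal standard; parent quantified by LC-MS (ESI+, [M+H]+); no-NADPH controls; half-time derived.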

The subject of series [7] is Mus musculus. The series is described as follows: Antipsychotic activity Swiss Albino mouse assessed as inhibition of DOI-induced head twitching by measuring number of episodes at 0.625 mg/kg, ip administered 30 mins prior to DOI stimulation (reference value: 19.63 to 19.88). The settings on record: 0.5 h. It is filed as functional. The gist of the method:
as §1

The test system of series [8] is Mus musculus. The series is described as follows: Effect on 8-OH-DPAT-induced hypothermia in Swiss albino mouse assessed as change in rectal body temperature at 20 mg/kg, ip pretreated with compound for 45 mins followed by 8-OH-DPAT challenge and measured after 60 min by thermometer (reference value: -0.66 to -0.5 degreeC). In kind it is functional, organism-based. The settings on record: time 105.0 min.

For series [9], the system named is Mus musculus. The series is described as follows: Antipsychotic activity in Swiss Albino mouse assessed as inhibition of apomorphine-induced climbing behaviour at 10 mg/kg, ip administered 30 mins prior to APO challenge and measured after 40 mins. In kind it is functional, organism-based. The settings on record: time 70.0 min. The gist of the method:
(§2)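 Male Albino Swiss mice received compound i.p. (10 mg/kg in 1% Tween 80) 30 min before the test and apomorphine 2.5 mg/kg s.c. 10 min before the test. Each mouse was placed in a cage with a metal grid and scored positive when all four paws were on the grid. Blinded observation every 10 min to 60 min, then at 120 min. n=8, Fisher's exact test with Yates' correction.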

The nature of series [10]: Effect on 8-OH-DPAT-induced lower lip retraction in Wistar rat at 10 mg/kg, ip pretreated with compound for 45 mins followed by 8-OH-DPAT challenge and measured after 15 mins (reference value: 2.7 to 2.8). In kind it is functional. The settings on record: time 60 min, 1 h.
Series [11] has as its system Mus musculus. Nature of the series: Antipsychotic activity in Swiss Albino mouse assessed as inhibition of apomorphine-induced climbing behaviour at 10 mg/kg, ip administered 30 mins prior to APO challenge and measured after 30 mins. In kind it is functional, organism-based. Conditions: time 60.0 min. The gist of the method: as §2
The subject of series [12] is Mus musculus. Nature of the series: Antipsychotic activity in Swiss Albino mouse assessed as inhibition of apomorphine-induced climbing behaviour at 10 mg/kg, ip administered 30 mins prior to APO challenge and measured after 60 mins. In kind it is functional, organism-based. The settings on record: time 90.0 min. The gist of the method:
as §2

The source made the active and inactive calls. No cut-off for these calls is given here.

D(2) dopamine receptor, sequence (P61169 whole entry): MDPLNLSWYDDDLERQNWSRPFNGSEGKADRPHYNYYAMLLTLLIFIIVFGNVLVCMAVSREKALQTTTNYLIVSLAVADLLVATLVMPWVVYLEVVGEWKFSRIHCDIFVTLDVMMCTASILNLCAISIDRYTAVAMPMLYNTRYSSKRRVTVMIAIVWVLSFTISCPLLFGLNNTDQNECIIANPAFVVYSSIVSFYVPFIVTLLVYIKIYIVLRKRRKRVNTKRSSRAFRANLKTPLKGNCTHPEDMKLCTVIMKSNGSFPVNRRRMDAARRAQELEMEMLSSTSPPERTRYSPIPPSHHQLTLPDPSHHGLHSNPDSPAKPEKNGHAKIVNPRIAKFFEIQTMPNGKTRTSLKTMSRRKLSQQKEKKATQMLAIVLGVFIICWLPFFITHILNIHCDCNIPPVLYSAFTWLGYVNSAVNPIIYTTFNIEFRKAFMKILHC

Consider `O=C(NC1CC2CCC(C1)N2Cc1cccc(F)c1)c1ccc2ccccc2c1` (stereo not given), for which the Activity came out at 3.88 in the series on Mus musculus [1], 2.38 with Mus musculus [5], 17.38 with Mus musculus [7] and 2.4 in [10]. Further, the deltaT with Mus musculus [2] was -0.97 °C; in series [3], 0.47 °C; in series [4] it was 0.74 °C; in the series on Mus musculus [8], -1.08 °C. In addition, the Ki (in general, the dissociation constant of the complex between target and ligand, obtained from inhibition or displacement) at D(2) dopamine receptor amounted to 214 nM. Also, the Stabilty entry in series [6] is “Stable”. In addition, the inhibition result in the series with Mus musculus [9] is “Active”.

As to `Cc1cccc(CN2C3CCC2CC(NC(=O)c2ccc4ccccc4c2)C3)c1` (stereo not given), the Activity in the series on Mus musculus [1] was 10; in the series with Mus musculus [5], 2.38; in [10] it was 2.3. Moreover, the deltaT is -0.48 °C with Mus musculus [2], 0.35 °C in series [3], 0.27 °C in series [4] and -1.5 °C in the series with Mus musculus [8]. Besides, in the series with Mus musculus [11], the inhibition entry is “Active”. The compound further displayed a Ki on D(2) dopamine receptor of 3.3 nM.

For `O=C(NC1CC2CCC(C1)N2Cc1cccc(Cl)c1)c1ccc2ccccc2c1` (stereo not given), the values for the Activity (with Mus musculus [1]; with Mus musculus [5]; in series [10]) were 13.13, 8.75 and 2.6, respectively. In addition, the deltaT in the series on Mus musculus [2] is -0.85 °C; in series [3] it was 0.84 °C; in [4], 1.16 °C; in the series with Mus musculus [8], -1.57 °C. The compound also registered a Ki on D(2) dopamine receptor of 3.6 nM. Moreover, the Stabilty result in series [6] is given as “Stable”.

As for `O=C(NC1CC2CCC(C1)N2Cc1cccc(Br)c1)c1ccc2ccccc2c1` (stereo not given), the Activity in the series with Mus musculus [1] amounted to 13.88; in the series on Mus musculus [5], 11.88; in series [10], 2.4. In addition, the deltaT with Mus musculus [2] is -1 °C; in [3] it was 0.64 °C; in series [4] it was 1.14 °C; in the series with Mus musculus [8], -0.58 °C. In the series with Mus musculus [11], the inhibition entry was “Active”. For the same compound, the Ki on D(2) dopamine receptor amounted to 11.6 nM. The Stabilty entry in [6] is reported as “Stable”.

Regarding `O=C(NC1CC2CCC(C1)N2Cc1ccc(F)cc1)c1ccc2ccccc2c1` (stereo not given), the Activity with Mus musculus [1] is listed as 5; in the series on Mus musculus [5], 5.38; in the series with Mus musculus [7] it was 17.63; in series [10], 2.5. In addition, the deltaT in the series with Mus musculus [2] was -0.92 °C; in [3], 0.44 °C; in series [4], 0.59 °C; with Mus musculus [8], -1 °C. For the same compound, the inhibition entry in the series on Mus musculus [12] was “Active”. In addition, the affinity at D(2) dopamine receptor, expressed as Ki, was 137 nM. Besides, the Stabilty result in [6] is listed as “Stable”.
